In this experiment the test system is Mycobacterium tuberculosis. The experiment is described as follows: Antimycobacterial activity against Mycobacterium tuberculosis H37Rv assessed as inhibition of bacterial growth for 5 weeks by spot culture growth inhibition assay. The format is functional. The following applies: 840 h. The method in brief: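 M. tuberculosis H37Rv grown shaking at 37 °C in 7H9 with 0.5% glycerol, 10% OADC and 0.025% Tween 80 to OD 1, then diluted 1:100 and 2 µL spotted. Wells hold 7H10 agar with 0.5% glycerol and 10% OADC plus compound, two-fold serial dilutions in DMSO from 150 μg mL-1. Plates used within 24 h. Incubated 37 °C for five weeks, then MIC90 recorded.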

≈ marks a conversion by molar mass, not a printed value.

By MIC90 is commonly meant the lowest concentration that inhibits either 90% of growth or 90% of the strains tested, depending on the study.

For the compound `CC(C)Oc1ccc(-c2nn(-c3ccc(Cl)cc3)cc2Cn2ccnc2)cc1`, the MIC90 was found to be 15.3 µM (≈ 6.01 µg/mL).

Values taken from ChEMBL document CHEMBL5104207, “Synthesis, biological evaluation and computational studies of pyrazole derivatives as Mycobacterium tuberculosis CYP121A1 inhibitors” (RSC Med Chem, 2022).
